Reference: ChEMBL document CHEMBL4725434, “Discovery of Selective, Covalent FGFR4 Inhibitors with Antitumor Activity in Models of Hepatocellular Carcinoma” (ACS Med Chem Lett, 2020)
Calls of active or inactive are those of the source. No cut-off for these calls is given here.

What was measured:
[1] = Clearance in cynomolgus monkey at 3 mg/kg, iv; type: ADME, organism-based, Macaca fascicularis; conditions: in vivo
[2] = system: Huh-7; assay: Antitumor activity against human Huh7 cells xenografted in po dosed SCID mouse sorafenib-resistance established model assessed as tumor regression at 100 mg/kg, po bid for 11 days relative to untreated control; conditions: time 11.0 day
[3] = Half life in mouse at 3 mg/kg, iv; type: ADME, organism-based; conditions: in vivo
[4] = system: Huh-7; assay: Antitumor activity against human Huh7 cells xenografted in po dosed SCID mouse sorafenib-resistance established model assessed as tumor regression at 30 mg/kg, po bid for 11 days relative to untreated control; conditions: time 11.0 day
[5] = Oral bioavailability in mouse at 10 mg/kg; type: ADME, organism-based; conditions: in vivo
[6] = Clearance in rat at 3 mg/kg, iv; type: ADME, organism-based; conditions: in vivo
[7] = AUC in cynomolgus monkey at 3 mg/kg, iv; type: ADME, organism-based, Macaca fascicularis; parameters: dose 3 mg/kg; conditions: in vivo
[8] = Cmax in mouse at 10 mg/kg, po; type: ADME, organism-based; parameters: route oral, dose 10 mg/kg; conditions: in vivo
[9] = Volume of distribution at steady state in mouse at 3 mg/kg, iv; type: ADME, organism-based; conditions: in vivo, read-out: Vdss
[10] = system: Huh-7; assay: Antitumor activity against human Huh7 cells xenografted in po dosed SCID mouse sorafenib-resistance established model assessed as tumor regression measured after 11 days relative to untreated control; type: functional, organism-based; conditions: time 11.0 day
Outline: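 Huh7 tumors grown subcutaneously in SCID mice were made sorafenib-resistant by oral sorafenib at 100 mg/kg daily for […]. Oral dosing was then given at 10, 30 or 100 mg/kg BID for 11 days. Sorafenib 100 mg/kg once daily was the comparator arm. Read-out was tumor growth as %ΔT/ΔC.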

[11] = Volume of distribution at steady state in cynomolgus monkey at 3 mg/kg, iv; type: ADME, organism-based, Macaca fascicularis; conditions: in vivo, read-out: Vdss
[12] = Oral bioavailability in rat 10 mg/kg; type: ADME, organism-based; conditions: in vivo
[13] = AUC in rat at 3 mg/kg, iv; type: ADME, organism-based; parameters: dose 3 mg/kg; conditions: in vivo
[14] = Volume of distribution at steady state in rat 3 mg/kg, iv; type: ADME, organism-based; conditions: in vivo, read-out: Vdss
[15] = Cmax in rat at 10 mg/kg, po; type: ADME, organism-based; parameters: route oral, dose 10 mg/kg; conditions: in vivo
[16] = Half life in cynomolgus monkey at 10 mg/kg, po; type: ADME, organism-based, Macaca fascicularis; conditions: in vivo
[17] = Half life in cynomolgus monkey at 3 mg/kg, iv; type: ADME, organism-based, Macaca fascicularis; conditions: in vivo
[18] = Half life in rat at 3 mg/kg, iv; type: ADME, organism-based; conditions: in vivo
[19] = AUC in mouse at 3 mg/kg, iv; type: ADME, organism-based; parameters: dose 3 mg/kg; conditions: in vivo
[20] = Oral bioavailability in cynomolgus monkey at 10 mg/kg; type: ADME, organism-based, Macaca fascicularis; conditions: in vivo
[21] = system: Hep 3B2; assay: Antitumor activity against human Hep3B cells xenografted in SCID mouse orthotopic model assessed as inhibition of tumor regression at 100 mg/kg, po bid measured after 28 days relative to control; conditions: time 28.0 day
[22] = AUC in mouse at 10 mg/kg, po; type: ADME, organism-based; parameters: dose 10 mg/kg; conditions: in vivo
[23] = Half life in mouse at 10 mg/kg, po; type: ADME, organism-based; conditions: in vivo
[24] = Clearance in mouse at 3 mg/kg, iv; type: ADME, organism-based; conditions: in vivo
[25] = AUC in cynomolgus monkey at 10 mg/kg, po; type: ADME, organism-based, Macaca fascicularis; parameters: dose 10 mg/kg; conditions: in vivo
[26] = system: FGFR4 (Homo sapiens); assay: In vivo receptor occupancy at FGFR4 in human Huh7 cells xenografted SCID mouse orthotopic model at 100 mg/kg, po qd after 10 hrs relative to control
[27] = Half life in rat at 10 mg/kg, po; type: ADME, organism-based; conditions: in vivo
[28] = AUC in rat at 10 mg/kg, po; type: ADME, organism-based; parameters: dose 10 mg/kg; conditions: in vivo

SMILES: C=CC(=O)N[C@H]1COC[C@H]1Nc1ncc2cc(-c3c(Cl)c(OC)cc(OC)c3Cl)c(=O)n(C)c2n1
- clearance [1]: 8.4 mL/min/kg
- Activity [2]: Active
- t1/2 [3]: 2.1 h
- Activity [4]: Active
- bioavailability [5]: 20%
- clearance [6]: 9 mL/min/kg
- AUC [7]: 6420 ng·h/mL
- Cmax [8]: 423 ng/mL
- Vd [9]: 0.63 L/kg
- Activity [10]: inactive
- Vd [11]: 1.1 L/kg
- bioavailability [12]: 12%
- AUC [13]: 5610 ng·h/mL
- Vd [14]: 0.3 L/kg
- Cmax [15]: 588 ng/mL
- half-life [16]: 2 h
- t1/2 [17]: 4.8 h
- t1/2 [18]: 2.1 h
- AUC [19]: 2910 ng·h/mL
- bioavailability [20]: 27%
- Activity [21]: Active
- AUC [22]: 2960 ng·h/mL
- half-life [23]: 1.8 h
- clearance [24]: 17.2 mL/min/kg
- AUC [25]: 5660 ng·h/mL
- Activity [26]: >80%
- half-life [27]: 3.2 h
- AUC [28]: 2230 ng·h/mL
